Experimental data from ChEMBL document CHEMBL2151019, “Potent and selective inhibitors of PI3Kδ: obtaining isoform selectivity from the affinity pocket and tryptophan shelf” (Bioorg Med Chem Lett, 2012).
Values belong to the compound of their own block, whether it stands above or below them.

Tests used:
[1] = Selectivity ratio of IC50 for PI3Kalpha to IC50 for PI3Kdelta
Procedure, shortened: (§1)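 Ratios of biochemical IC50 values, each against the PI3Kδ IC50. Both IC50s come from the fluorescence polarization assay monitoring PIP2-to-PIP3 conversion by each Class I isoform.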

[2] = Selectivity ratio of IC50 for PI3Kbeta to IC50 for PI3Kdelta; procedure, shortened: as §1
[3] = Selectivity ratio of IC50 for PI3Kgamma to IC50 for PI3Kdelta; procedure, shortened: as §1
[4] = biological target: T1, Phosphatidylinositol 4,5-bisphosphate 3-kinase catalytic subunit delta isoform (Homo sapiens, UniProt O00329); experiment: Inhibition of PI3K p110delta using PIP2 as substrate assessed as PIP3 formation by fluorescence polarization assay
T1 sequence (O00329 whole entry): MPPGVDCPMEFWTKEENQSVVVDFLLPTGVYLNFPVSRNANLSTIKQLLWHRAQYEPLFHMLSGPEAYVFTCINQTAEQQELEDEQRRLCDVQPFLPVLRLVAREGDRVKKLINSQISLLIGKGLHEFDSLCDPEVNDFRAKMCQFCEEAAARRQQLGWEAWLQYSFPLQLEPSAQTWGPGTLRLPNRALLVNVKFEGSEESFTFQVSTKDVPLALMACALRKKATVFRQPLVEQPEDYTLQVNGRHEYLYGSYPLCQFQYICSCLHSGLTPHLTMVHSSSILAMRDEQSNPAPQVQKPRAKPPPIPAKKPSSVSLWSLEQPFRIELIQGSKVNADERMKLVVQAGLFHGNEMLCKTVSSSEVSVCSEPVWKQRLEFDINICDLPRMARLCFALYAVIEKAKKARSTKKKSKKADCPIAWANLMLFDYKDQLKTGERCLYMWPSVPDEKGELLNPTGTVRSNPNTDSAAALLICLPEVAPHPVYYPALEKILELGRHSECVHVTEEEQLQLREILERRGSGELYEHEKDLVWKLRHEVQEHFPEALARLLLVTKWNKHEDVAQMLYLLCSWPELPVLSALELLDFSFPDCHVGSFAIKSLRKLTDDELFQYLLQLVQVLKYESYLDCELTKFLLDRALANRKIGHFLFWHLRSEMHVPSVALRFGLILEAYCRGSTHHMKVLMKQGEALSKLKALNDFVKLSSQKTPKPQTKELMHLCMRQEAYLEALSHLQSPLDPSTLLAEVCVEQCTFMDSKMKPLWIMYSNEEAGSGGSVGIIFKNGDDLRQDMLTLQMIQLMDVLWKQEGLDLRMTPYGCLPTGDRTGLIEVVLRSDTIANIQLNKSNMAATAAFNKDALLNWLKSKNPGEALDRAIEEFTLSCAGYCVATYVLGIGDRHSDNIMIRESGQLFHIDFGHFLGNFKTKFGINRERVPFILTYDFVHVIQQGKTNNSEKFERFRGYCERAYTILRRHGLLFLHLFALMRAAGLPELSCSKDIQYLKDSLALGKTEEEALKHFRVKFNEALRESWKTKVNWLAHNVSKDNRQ
Procedure, shortened: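 Biochemical fluorescence polarization assay following conversion of PIP2 to PIP3 by PI3Kδ; IC50 determined.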

[5] = biological target: T1, Phosphatidylinositol 4,5-bisphosphate 3-kinase catalytic subunit delta isoform; experiment: Inhibition of PI3Kdelta-mediated AKT phosphorylation in B cells in presence of human serum; assay type: cell-based
Procedure, shortened: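 Cellular assay in the PI3Kδ-dependent B-cell cancer line Ri-1. Downstream pAKT measured with human serum added (serum-shifted); IC50 determined.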

[6] = Oral bioavailability in CD1 mouse at 5 mg/kg; assay type: ADME, organism-based; details: in vivo
Procedure, shortened: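 Female CD-1 mice received an IV dose of 1 mg/kg in 5% DMSO/5% Cremophor and an oral dose of 5 mg/kg as an MCT suspension (0.5% methylcellulose/0.2% Tween-80). Plasma exposure was compared between the two routes.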

[7] = Oral bioavailability in Sprague-Dawley rat at 5 mg/kg; assay type: ADME, organism-based; details: in vivo
Procedure, shortened: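 Male Sprague–Dawley rats received an IV dose of 1 mg/kg in 5% DMSO/5% Cremophor and an oral dose of 5 mg/kg as an MCT suspension (0.5% methylcellulose/0.2% Tween-80). Plasma exposure was compared between the two routes.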

[8] = Clearance in CD1 mouse at 1 mg/kg, iv; assay type: ADME, organism-based; parameters: dose 1 mg/kg, route intravenous; details: in vivo
[9] = Clearance in Sprague-Dawley rat at 1 mg/kg, iv; assay type: ADME, organism-based; parameters: dose 1 mg/kg, route intravenous; details: in vivo
Procedure, shortened: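 Male Sprague–Dawley rats received 1 mg/kg intravenously in 5% DMSO/5% Cremophor. In vivo clearance was derived from plasma concentrations over time.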

[10] = Volume of distribution at steady state in CD1 mouse at 1 mg/kg, iv; assay type: ADME, organism-based; parameters: dose 1 mg/kg, route intravenous; details: in vivo, read-out: Vdss
Procedure, shortened: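 Single IV dose of 1 mg/kg in 5% DMSO/5% Cremophor to female CD-1 mice. Pharmacokinetic parameters were taken from plasma concentrations over time.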

[11] = Volume of distribution at steady state in Sprague-Dawley rat at 1 mg/kg, iv; assay type: ADME, organism-based; parameters: dose 1 mg/kg, route intravenous; details: in vivo, read-out: Vdss
Procedure, shortened: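 Male Sprague–Dawley rats were given 1 mg/kg IV in 5% DMSO/5% Cremophor. Pharmacokinetic parameters were taken from plasma concentrations over time.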

[12] = Cmax in CD1 mouse at 5 mg/kg, po; assay type: ADME, organism-based; parameters: dose 5 mg/kg, route oral; details: in vivo
Procedure, shortened: (§2)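 Female CD-1 mice were given a 5 mg/kg oral dose as an MCT suspension (0.5% methylcellulose/0.2% Tween-80). Cmax, AUC and half-life came from the plasma concentration–time profiles.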

[13] = Cmax in Sprague-Dawley rat at 5 mg/kg, po; assay type: ADME, organism-based; parameters: dose 5 mg/kg, route oral; details: in vivo
Procedure, shortened: (§3)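 Oral dosing in male Sprague–Dawley rats used an MCT suspension (0.5% methylcellulose/0.2% Tween-80). Cmax, AUC and terminal half-life were taken from plasma concentration–time curves.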

[14] = AUC in CD1 mouse at 5 mg/kg, po; assay type: ADME, organism-based; parameters: dose 5 mg/kg, route oral; details: plasma; procedure, shortened: as §2
[15] = AUC in Sprague-Dawley rat at 5 mg/kg, po; assay type: ADME, organism-based; parameters: dose 5 mg/kg, route oral; details: plasma; procedure, shortened: as §3
[16] = Half life in CD1 mouse at 5 mg/kg, po; assay type: ADME, organism-based; parameters: dose 5 mg/kg, route oral; details: in vivo; procedure, shortened: as §2
[17] = Half life in Sprague-Dawley rat at 5 mg/kg, po; assay type: ADME, organism-based; parameters: dose 5 mg/kg, route oral; details: in vivo; procedure, shortened: as §3
[18] = Cmax in BALB/c mouse at 20 mg/kg, po; assay type: ADME, organism-based; parameters: dose 20 mg/kg, route oral; details: in vivo
Procedure, shortened: (§4)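 Female Balb/c mice received the compound orally as a suspension in 0.5% methylcellulose/0.2% Tween-80 (MCT). Plasma concentration–time profiles were used to derive Cmax, AUC and terminal half-life.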

[19] = Cmax in Sprague-Dawley rat at 10 mg/kg, po; assay type: ADME, organism-based; parameters: dose 10 mg/kg, route oral; details: in vivo; procedure, shortened: as §3
[20] = AUC in BALB/c mouse at 20 mg/kg, po; assay type: ADME, organism-based; parameters: dose 20 mg/kg, route oral; details: plasma; procedure, shortened: as §4
[21] = AUC in Sprague-Dawley rat at 10 mg/kg, po; assay type: ADME, organism-based; parameters: dose 10 mg/kg, route oral; details: plasma; procedure, shortened: as §3
[22] = Half life in BALB/c mouse at 20 mg/kg, po; assay type: ADME, organism-based; parameters: dose 20 mg/kg, route oral; details: in vivo; procedure, shortened: as §4
[23] = Half life in Sprague-Dawley rat at 10 mg/kg, po; assay type: ADME, organism-based; parameters: dose 10 mg/kg, route oral; details: in vivo; procedure, shortened: as §3
[24] = Cmax in BALB/c mouse at 40 mg/kg, po; assay type: ADME, organism-based; parameters: dose 40 mg/kg, route oral; details: in vivo; procedure, shortened: as §4
[25] = Cmax in Sprague-Dawley rat at 30 mg/kg, po; assay type: ADME, organism-based; parameters: dose 30 mg/kg, route oral; details: in vivo; procedure, shortened: as §3
[26] = AUC in BALB/c mouse at 40 mg/kg, po; assay type: ADME, organism-based; parameters: dose 40 mg/kg, route oral; details: plasma; procedure, shortened: as §4
[27] = AUC in Sprague-Dawley rat at 30 mg/kg, po; assay type: ADME, organism-based; parameters: dose 30 mg/kg, route oral; details: plasma; procedure, shortened: as §3
[28] = Half life in BALB/c mouse at 40 mg/kg, po; assay type: ADME, organism-based; parameters: dose 40 mg/kg, route oral; details: in vivo; procedure, shortened: as §4
[29] = Half life in Sprague-Dawley rat at 30 mg/kg, po; assay type: ADME, organism-based; parameters: dose 30 mg/kg, route oral; details: in vivo; procedure, shortened: as §3

IC50 [4]: 0.0026 µM | Ratio IC50 [1]: 5.4 | Ratio IC50 [2]: 73 | Ratio IC50 [3]: 43 | IC50 [5]: 0.145 µM
Compound: CC(C)(O)C1CCN(Cc2ccc3nc(-c4cnc(N)nc4)nc(N4CCOCC4)c3n2)CC1

Ratio IC50 [1]: 22 | Ratio IC50 [2]: 78 | Ratio IC50 [3]: 260 | IC50 [5]: 0.48 µM
Compound: CC(C)(O)C1CCN(Cc2ccc3nc(-c4cccc5[nH]ncc45)nc(N4CCOCC4)c3n2)CC1

IC50 [4]: 0.027 µM | Ratio IC50 [1]: 14 | Ratio IC50 [2]: 3.7 | Ratio IC50 [3]: 38 | IC50 [5]: 0.145 µM
Compound: OCc1ccc2nc(-c3c(F)ccc4[nH]ccc34)nc(N3CCOCC3)c2n1

The remaining lines, values behind:

Compound: CC(C)(O)C1CCN(Cc2nc3c(N4CCOCC4)nc(-c4c(F)ccc5[nH]ccc45)nc3[nH]2)CC1
Ratio IC50 [1]: 330 | Ratio IC50 [2]: 140 | Ratio IC50 [3]: 1500

Compound: CC(C)(O)C1CCN(Cc2nc3c(N4CCOCC4)nc(-c4c(F)ccc5[nH]ccc45)nc3s2)CC1
IC50 [4]: 0.0006 µM | Ratio IC50 [1]: 220 | Ratio IC50 [2]: 200 | Ratio IC50 [3]: 1400

Compound: Fc1ccc2[nH]ccc2c1-c1nc(N2CCOCC2)c2nc(CN3CCOCC3)ccc2n1
IC50 [4]: 0.012 µM | Ratio IC50 [1]: 58 | Ratio IC50 [2]: 13 | Ratio IC50 [3]: 120 | IC50 [5]: 0.067 µM

Compound: CC(C)(O)C1CCN(Cc2ccc3nc(-c4c(F)ccc5[nH]ccc45)nc(N4CCOCC4)c3n2)CC1
bioavailability [6]: 80% | bioavailability [7]: 90% | clearance [8]: 3.18 L/h/kg | clearance [9]: 3.54 L/h/kg | Vd [10]: 4.9 L/kg | Vd [11]: 8.8 L/kg | Cmax [12]: 0.9 µM | Cmax [13]: 0.5 µM | AUC [14]: 2.5 µM·h | AUC [15]: 2.6 µM·h | half-life [16]: 2.6 h | half-life [17]: 2.6 h | Cmax [18]: 3.9 µM | Cmax [19]: 1.2 µM | AUC [20]: 13 µM·h | AUC [21]: 11 µM·h | half-life [22]: 2.9 h | half-life [23]: 3.8 h | Cmax [24]: 14 µM | Cmax [25]: 4.7 µM | AUC [26]: 63 µM·h | AUC [27]: 46 µM·h | half-life [28]: 5 h | half-life [29]: 4.8 h

Compound: CC(C)(O)C1CCN(Cc2cc3nc(-c4c(F)ccc5[nH]ccc45)nc(N4CCOCC4)c3s2)CC1
IC50 [4]: 0.004 µM | Ratio IC50 [1]: 170 | Ratio IC50 [2]: 110 | Ratio IC50 [3]: 910

Compound: CC(C)(O)C1CCN(Cc2nc3nc(-c4c(F)ccc5[nH]ccc45)nc(N4CCOCC4)c3[nH]2)CC1
IC50 [4]: 0.0019 µM

Compound: CC(C)(O)C1CCN(Cc2ccc3nc(-c4cccc5[nH]ccc45)nc(N4CCOCC4)c3n2)CC1
Ratio IC50 [1]: 370 | Ratio IC50 [2]: 210 | Ratio IC50 [3]: 610 | IC50 [5]: 0.055 µM
